# Test results: ChEMBL document CHEMBL1124794, “Synthesis, chemistry, and antineoplastic activity of alpha-halopyridinium salts: potential pyridone prodrugs of acylated vinylogous carbinolamine tumor inhibitors” (J Med Chem, 1990)
# Experiments:
# [1] = Hydrolysis were done at 25 degree C in 0.05 M phosphate buffer (pH 7.4); type: ADME
# In short: (§1)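 Model pyridinium salts were hydrolysed to pyridones at 25 °C in 0.05 M phosphate buffer, pH 7.4. Decay of the pyridinium UV absorption maximum was monitored over time, giving pseudo-first-order k_obs and half-life.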
# [2] = Half life of the compound; type: ADME
# L1210 [3] = assay: In vivo activity against murine L1210 tumor system at the dose of 25 mg/kg, activity expressed as KE; type: functional, Mus musculus
# In short: (§2)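 L1210 lymphocytic leukemia: ascitic fluid with ca. 10^6 cells injected ip into CD2F1 mice. Dosing started 24 h after inoculation and was repeated daily for five doses in total, from solutions or suspensions made fresh each day. Toxicity day survivors were scored on day 5. Body weight difference is day 5 minus day 1. %T/C is based on median survival time versus controls.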
# MX1 [4] = assay: In vivo activity against murine MX-1 tumor system at the dose of 90 mg/kg, activity expressed as TDS; 6/6; type: functional, Mus musculus
# MX1 [5] = assay: In vivo activity against murine MX-1 tumor system at the dose of 90mg/kg, activity expressed as %T/C.; type: functional, Mus musculus
# P388 [6] = assay: In vivo activity against P388 Lymphocytic Leukemia in CD2F1 mice at the dose of 50 mg/kg, activity expressed as KE; type: functional, Mus musculus
# P388 [7] = assay: In vivo activity against P388 Lymphocytic Leukemia in CD2F1 mice at the dose of 25 mg/kg, activity expressed as KE; type: functional, Mus musculus
# L1210 [8] = assay: In vivo activity against murine L1210 tumor system at the dose of 25 mg/kg, activity expressed as TDS; 6/6; type: functional, Mus musculus; in short: as §2
# [9] = In vivo body weight difference was determined in murine M5076 tumor system at the dose of 45 mg/kg; type: functional, Mus musculus
# [10] = In vivo activity against murine M5076 tumor system at the dose of 90 mg/kg, activity expressed as KE; type: functional, Mus musculus
# P388 [11] = assay: In vivo activity against P388 Lymphocytic Leukemia in CD2F1 mice at the dose of 12.5 mg/kg, activity expressed as % T/C; type: functional, Mus musculus
# In short: (§3)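 CD2F1 mice were inoculated with ascitic fluid holding ca. 10^6 P388 cells. Drug was given daily from 24 h after inoculation, from solutions or suspensions made fresh each day, some as a saline suspension. TDS is survivors/initial animals on day 5. BWD is body weight on day 5 minus day 1. %T/C compares median survival of treated and control mice.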
# P388 [12] = assay: In vivo body weight difference was determined against P388 Lymphocytic Leukemia in CD2F1 mice at the dose of 50 mg/kg; type: functional, Mus musculus
# [13] = In vivo activity against murine M5076 tumor system at the dose of mg/kg, activity expressed as %T/C.; type: functional, Mus musculus
# P388 [14] = assay: In vivo activity against P388 Lymphocytic Leukemia in CD2F1 mice at the dose of 12.5 mg/kg, activity expressed as KE; type: functional, Mus musculus
# P388 [15] = assay: In vivo activity against P388 Lymphocytic Leukemia in CD2F1 mice at the dose of 12.5 mg/kg, activity expressed as TDS; 6/6; type: functional, Mus musculus; in short: as §3
# [16] = In vivo activity against murine M5076 tumor system at the dose of 90 mg/kg, activity expressed as %T/C.; type: functional, Mus musculus
# L1210 [17] = assay: In vivo activity against murine L1210 tumor system at the dose of 50 mg/kg, activity expressed as KE; type: functional, Mus musculus; in short: as §2
# MX1 [18] = assay: In vivo activity against murine MX-1 tumor system at the dose of 180 mg/kg, activity expressed as TDS; 0/6; type: functional, Mus musculus
# P388 [19] = assay: In vivo activity against P388 Lymphocytic Leukemia in CD2F1 mice at the dose of 100 mg/kg, activity expressed as % T/C; type: functional, Mus musculus; in short: as §3
# L1210 [20] = assay: In vivo activity against murine L1210 tumor system at the dose of 50 mg/kg, activity expressed as TDS; 6/6; type: functional, Mus musculus; in short: as §2
# [21] = In vivo body weight difference was determined in murine M5076 tumor system at the dose of 180 mg/kg; type: functional, Mus musculus
# P388 [22] = assay: In vivo body weight difference was determined against P388 Lymphocytic Leukemia in CD2F1 mice at the dose of 12.5 mg/kg; type: functional, Mus musculus
# L1210 [23] = assay: In vivo activity against murine L1210 tumor system at the dose of 100 mg/kg, activity expressed as TDS; 0/6; type: functional, Mus musculus; in short: as §2
# P388 [24] = assay: In vivo activity against P388 Lymphocytic Leukemia in CD2F1 mice at the dose of 50 mg/kg, activity expressed as % T/C; type: functional, Mus musculus; in short: as §3
# P388 [25] = assay: In vivo body weight difference was determined against P388 Lymphocytic Leukemia in CD2F1 mice at the dose of 25 mg/kg; type: functional, Mus musculus
# P388 [26] = assay: In vivo activity against P388 Lymphocytic Leukemia in CD2F1 mice at the dose of 50 mg/kg, activity expressed as TDS; 6/6; type: functional, Mus musculus; in short: as §3
# P388 [27] = assay: In vivo activity against P388 Lymphocytic Leukemia in CD2F1 mice at the dose of 100 mg/kg, activity expressed as KE; type: functional, Mus musculus
# P388 [28] = assay: In vivo activity against P388 Lymphocytic Leukemia in CD2F1 mice at the dose of 100 mg/kg, activity expressed as TDS; 6/6; type: functional, Mus musculus; in short: as §3
# L1210 [29] = assay: In vivo body weight difference was determined in murine L1210 tumor system at the dose of 25 mg/kg; type: functional, Mus musculus
# P388 [30] = assay: In vivo activity against P388 Lymphocytic Leukemia in CD2F1 mice at the dose of 200 mg/kg, activity expressed as TDS; 6/6; type: functional, Mus musculus; in short: as §3
# [31] = In vivo activity against murine M5076 tumor system at the dose of 180 mg/kg, activity expressed as TDS; 3/10; type: functional, Mus musculus
# In short: (§4)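 M5076: ascitic fluid with ca. 10^6 cells inoculated ip into CD2F1 mice. Dosing started 24 h after inoculation and was then given every 4 days for four doses in total, from solutions or suspensions made fresh each day. Toxicity day survivors were scored on day 5. Body weight difference is day 14 minus day 1. %T/C is based on median survival time versus controls.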
# L1210 [32] = assay: In vivo activity against murine L1210 tumor system at the dose of 25 mg/kg, activity expressed as %T/C.; type: functional, Mus musculus; in short: as §2
# [33] = In vivo activity against murine M5076 tumor system at the dose of 45 mg/kg, activity expressed as KE; type: functional, Mus musculus; in short: as §4
# P388 [34] = assay: In vivo body weight difference was determined against P388 Lymphocytic Leukemia in CD2F1 mice at the dose of 100 mg/kg; type: functional, Mus musculus
# MX1 [35] = assay: In vivo body weight difference was determined in murine MX-1 tumor system at the dose of 90 mg/kg; type: functional, Mus musculus
# P388 [36] = assay: In vivo activity against P388 Lymphocytic Leukemia in CD2F1 mice at the dose of 400 mg/kg, activity expressed as TDS; 0/6; type: functional, Mus musculus; in short: as §3
# [37] = In vivo activity against murine M5076 tumor system at the dose of 90 mg/kg, activity expressed as TDS; 10/10; type: functional, Mus musculus
# L1210 [38] = assay: In vivo activity against murine L1210 tumor system at the dose of 50 mg/kg, activity expressed as %T/C.; type: functional, Mus musculus; in short: as §2
# [39] = In vivo body weight difference was determined in murine M5076 tumor system at the dose of 90 mg/kg; type: functional, Mus musculus
# [40] = In vivo activity against murine M5076 tumor system at the dose of 45 mg/kg, activity expressed as TDS; 10/10; type: functional, Mus musculus
# P388 [41] = assay: In vivo activity against P388 Lymphocytic Leukemia in CD2F1 mice at the dose of 25 mg/kg, activity expressed as TDS; 6/6; type: functional, Mus musculus; in short: as §3
# P388 [42] = assay: In vivo body weight difference was determined against P388 Lymphocytic Leukemia in CD2F1 mice at the dose of 200 mg/kg; type: functional, Mus musculus
# L1210 [43] = assay: In vivo body weight difference was determined in murine L1210 tumor system at the dose of 50 mg/kg; type: functional, Mus musculus
# P388 [44] = assay: In vivo activity against P388 Lymphocytic Leukemia in CD2F1 mice at the dose of 25 mg/kg, activity expressed as % T/C; type: functional, Mus musculus; in short: as §3
# [45] = Hydrolysis at 25 degree C in 0.05 M phosphate buffer (pH 7.4); the rate was too fast to measure these conditions.; type: ADME; in short: as §1
smiles,measurement,setting,value
CCOC(=O)c1cc[n+](C)c(Cl)c1.O=S(=O)([O-])C(F)(F)F,K obs,[1],0.055 min⁻¹
same,half-life,[2],6 h
Cc1ccc(Cl)[n+](C)c1.O=S(=O)([O-])C(F)(F)F,K obs,[1],0.000708 min⁻¹
same,half-life,[2],269 h
CC(C)NC(=O)OCc1c(COC(=O)NC(C)C)c(-c2ccc(F)[n+](C)c2)n2c1CCC2.[I-],KE,L1210 [3],-2.09
same,TDS,MX1 [4],6
same,T/C,MX1 [5],18%
same,KE,P388 [6],0.32
same,KE,P388 [7],0.06
same,TDS,L1210 [8],6
same,BWD,[9],-0.5 g
same,KE,[10],-1.4
same,T/C,P388 [11],112%
same,BWD,P388 [12],0.6 g
same,T/C,[13],115%
same,KE,P388 [14],-1.42
same,TDS,P388 [15],6
same,T/C,[16],125%
same,KE,L1210 [17],-2.03
same,TDS,MX1 [18],0
same,T/C,P388 [19],158%
same,TDS,L1210 [20],6
same,BWD,[21],-1.4 g
same,BWD,P388 [22],1.2 g
same,TDS,L1210 [23],0
same,T/C,P388 [24],141%
same,BWD,P388 [25],-0.1 g
same,TDS,P388 [26],6
same,KE,P388 [27],1.54
same,TDS,P388 [28],6
same,BWD,L1210 [29],-0.7 g
same,TDS,P388 [30],2
same,TDS,[31],3
same,T/C,L1210 [32],119%
same,KE,[33],-1.79
same,BWD,P388 [34],0.1 g
same,BWD,MX1 [35],0.5 g
same,TDS,P388 [36],0
same,TDS,[37],10
same,T/C,L1210 [38],123%
same,BWD,[39],-1.8 g
same,TDS,[40],10
same,TDS,P388 [41],6
same,BWD,P388 [42],-0.1 g
same,BWD,L1210 [43],-0.7 g
same,T/C,P388 [44],137%
Cc1ccc(F)[n+](C)c1.O=S(=O)([O-])C(F)(F)F,K obs,[1],0.0605 min⁻¹
same,half-life,[2],0.19 h
CCOC(=O)c1cc[n+](C)c(F)c1.O=S(=O)([O-])C(F)(F)F,K obs,[45],Rate too fast
Cc1cc(Br)c(Cl)[n+](C)c1.O=S(=O)([O-])C(F)(F)F,K obs,[1],0.041 min⁻¹
same,half-life,[2],17 h
